For the data set, the system named is MS2 coat protein. Description: apparent Kd, MS2 coat protein; higher = weaker binding; RNA-MaP array. Put shortly:
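Apparent Kd values come from the median of binding-curve fits to single clusters. To obtain them, designed RNAs transcribed on an Illumina sequencing chip from sequenced DNA templates were incubated at room temperature with fluorescently labeled MS2 coat protein at 1.5 nM to 3 μM, with or without input ligand, for 0.8–1.5 h at the lowest and 10–20 min at the highest concentrations. Designs measured on fewer than 10 clusters were excluded.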

Setting [1] is: designed as: OFF switch for flavin mononucleotide, no ligand.
[2] abbreviates: ligand present: flavin mononucleotide, designed as: OFF switch for flavin mononucleotide.
Where [3] appears, read: designed as: ON switch for flavin mononucleotide, no ligand.
Setting [4] is: ligand present: flavin mononucleotide, designed as: ON switch for flavin mononucleotide.
The mark [5] stands for this setting: designed as: OFF switch for tryptophan, no ligand.
The mark [6] stands for this setting: ligand present: tryptophan, designed as: OFF switch for tryptophan.

Usually apparent Kd stands for the concentration giving half-maximal binding under the conditions of the assay. Turning to “UGCCAGGCACAGAAGGUAGCGUGUCCUCAAGACAUGAGGAUCACCCAUGUGGAAAGAUUAAGACCUAAGGAUAUGUGUAUCACC”, the “apparent Kd” value turned out to be 143 nM under setting [1] and 93.9 nM under setting [2].

For “GUGAACGUCAAAGGAUAUGUCGGAACUGCUAGAACAGAAGGUUGGGAAUCGGAUUGGUUGCACAUGAGGAUCACCCAUGUUGAG”, the “apparent Kd” value is 443 nM under setting [3] and 264 nM under setting [4].

“UCCGGCGUUGACUAGGAUAUACGGAGGGUAACAUGAGGAUCACCCAUGUAAAGAACUAAAACAGCGUAGAAGGAGUCCAAAGCGAC”: the “apparent Kd” value worked out at 28 nM under setting [3] and 19.1 nM under setting [4].

For the sequence “GGUUCCUCAACGGCCGCCACUUACUGGAUUAGUGGACCUACUUGCAACAUGAGGAUCACCCAUGUAAGGACCGGGUUGCUCCCAA”, the “apparent Kd” value under setting [5] amounted to 68.2 nM and the “apparent Kd” value under setting [6] came to 79.2 nM.

For “GCACUUAUAGCAGGAUAUCUUUAAACACCGAAAGGUAGCGGUACAUGAGGAUCACCCAUGUCAACAGAGAAGGGCUCAUAGUCU”, the “apparent Kd” value reads like this: under setting [3], 11.1 nM; under setting [4], 8.63 nM.

Consider “GGUGAUUUCCGACGUUUACAUGAGGAUCACCCAUGUAGGUAGAAGGAUAUGUGUAAAAUUGAUAAACAGAAGGUCUUCCGAAUA”, for which the “apparent Kd” value was determined as 12.2 nM under setting [1] and 49.3 nM under setting [2].

For “GGGUUACACACAUGAGGAUCACCCAUGUUUGCGUGGGCGGGCAGAAGGAGAACCGGAUUACACUUCUAGGAUAUGCAGAUGAUC”, the “apparent Kd” value under setting [3] is 23.6 nM and the “apparent Kd” value under setting [4] amounted to 28.2 nM.

For the sequence “UUCAUUUUCUAGGAUAUGUACCAGAAAAUAGUUACAGAAGGAGAGACAUGAGGAUCACCCAUGUUGGCAACAGC”, the “apparent Kd” value is, setting by setting: under setting [1], 10.7 nM; under setting [2], 11.6 nM.

For the sequence “GGAAAACACAAGAAGGCGUCGGACUGGGCGAGACGAGGAUAUUGUAGCUCUAAUCGUGGACAGACAUGAGGAUCACCCAUGUCG”, the “apparent Kd” value was 7.93 nM under setting [3] and 6.18 nM under setting [4].

As to “AAGUCGCAAGGAUAUACAGUAAGGGUUCGGAUGGGAAGCUUACAUGAGGAUCACCCAUGUAGAAGGUGCAUUCA”, the “apparent Kd” value under setting [1] was 26.9 nM and the “apparent Kd” value under setting [2] worked out at 31.4 nM.

In the case of “AUUGAACGUGCAGGAUAUCAAAACCGGAAUCGUUGAGAAGGGCAGUAAUCGGAGAGCACAUGAGGAUCACCCAUGUUCAAUCGA”, the “apparent Kd” value is, setting by setting: under setting [3], 15.9 nM; under setting [4], 9.32 nM.

On to “UAAUCCAACUCGUAAUGACAUGAGGAUCACCCAUGUGAGCGUGAGGAUAUUGUAAGCUAGGAGGUCAAGAAGGCACGCCAGGAG”, for which the “apparent Kd” value runs as follows: under setting [1], 9.1 nM; under setting [2], 10 nM.

“CGCCCGUACUCAGGAUAUCGAAGUACGAGCCAAAUUAUGUCGGACAUGAGGAUCACCCAUGUGGGCGAGAAGGGAGAACGUGCG”: the “apparent Kd” value runs as follows: under setting [1], 29.4 nM; under setting [2], 16.4 nM.

Regarding “UAUUAGUUAGAGAAGGUCCUUAGGCCGCGUAAGGAAGGAUAUCUGCAUCACGGGCCUCUGGCAACAUGAGGAUCACCCAUGUGG”, the “apparent Kd” value worked out at 96.8 nM under setting [1] and 156 nM under setting [2].

Regarding “AAUCGCCGUAAGAAGGCCACAUAAACAUGAGGAUCACCCAUGUACAGGCGACCUUUAUAUAAUGUGGAGGAUAUUAACUGCUUC”, the “apparent Kd” value amounted to 36.2 nM under setting [1] and 90.5 nM under setting [2].

As to “GCCGCCGGUGCUUCAUUCCCUGAGCGACGGCGAGGACCGGUACGGCCGCCACUCGGCUCGGUACAUGAGGAUCACCCAUGUCUUU”, the “apparent Kd” value amounted to 44.7 nM under setting [5] and 54.5 nM under setting [6].

As to “CCAAAGUAAGGAUAUCGAAGAACCACAACCGACGGAACGAACGAGAAGGUACAUGAGGAUCACCCAUGUGAUAG”, the “apparent Kd” value by setting is: under setting [1], 11.6 nM; under setting [2], 19.7 nM.

With “AAAGGUUGAGGAUAUCAUCCUCCAAACAUGAGGAUCACCCAUGUUGAUCUUCACGUACGAUGAGAAGGCAACACCU”, the “apparent Kd” value reads like this: under setting [1], 585 nM; under setting [2], 683 nM.

“ACCGUAUGGGAGAAGGAACUAUGUUAGACAUGAGGAUCACCCAUGUUCCAGAAUGUAGGGCUCAGUUAGGAUAUCCAAUUCAGA”: the “apparent Kd” value is, setting by setting: under setting [1], 11.1 nM; under setting [2], 21.8 nM.

Consider “AUAGUGUAAGGAUAUGUAGAGAGCUAGAAAAUACAAACAAUACAGAAGGUACAUGAGGAUCACCCAUGUGAUUG”, for which the “apparent Kd” value is, setting by setting: under setting [1], 14.4 nM; under setting [2], 26.3 nM.

With “UCGCGUCUAGCUCAGGAUAUUGUGCCUGAUACAUGAGGAUCACCCAUGUCCUAAGUGCAAACCAACAAGAAGGGAGCUAAGCAUGU”, the “apparent Kd” value runs as follows: under setting [3], 13.9 nM; under setting [4], 13.2 nM.

On to “GAUGCACAUGAGGAUCACCCAUGUCCUGAUACCAGAACGCGACUUUUCCCUUGGCAGCAGAAUUCACUUUUUUACAUUCAUACUG”, for which the “apparent Kd” value by setting is: (designed as: ON switch for theophylline, no ligand) 22.1 nM; (ligand present: theophylline, designed as: ON switch for theophylline) 22.9 nM.
